Data set [1] concerns DU-145. Nature of the data set: Cytotoxicity against human DU145 cells after 72 hrs by MTT assay. To be noted: DU-145, 72 h. The data set is classed as functional, cell-based. Summed up: (§1)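 Prostate cancer cells were kept in RPMI 1640 at 37 °C, 5% CO2, with 5% FBS for DU145 and 10% FBS for LNCaP and PC3. After 24 h, medium was changed and peptides added at various concentrations, up to 350 μM. Viability was read by MTT after 72 h treatment. IC50 from dose–response curves, triplicate, mean ± SEM.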
On the technique in general: Tetrazolium dyes change colour on reduction, which living cells bring about.

A short description of data set [2]: Acute toxicity in human DU145 cells assessed as cell death/lysis at 100 uM after 4 hrs by LDH assay. In kind it is cell-based, DU-145. To be noted: read-out: INH. In a few lines: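 DU145 cells (RPMI 1640, 5% FBS, 37 °C, 5% CO2) plated; 24 h later peptides added at 100 μM. After 4 h, release of lactate dehydrogenase into the medium was quantified enzymatically with a commercial LDH cytotoxicity kit as the measure of acute membrane damage/lysis.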

Data set [3] concerns PC-3. Nature of the data set: Cytotoxicity against human PC3 cells after 72 hrs by MTT assay. In kind it is functional, cell-based. To be noted: PC-3, 72 h. In a few lines:
as §1

For data set [4], the target named is Furin (Homo sapiens, UniProt P09958). Nature of the data set: Inhibition of human recombinant furin expressed in drosophila schneider 2 cells using pyroGlu-Arg-Thr-Lys-Arg-AMC as substrate after 1 hr. Summed up:
(§2)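 Human enzymes were expressed in Drosophila S2 cells and purified. Fluorogenic pyroGlu-RTKR-AMC was used at fixed concentration with varied inhibitor, 37 °C over 1 h. Buffers: furin, 100 mM Hepes pH 7.5, 1 mM CaCl2, 1 mM β-mercaptoethanol, 1.8 mg/mL BSA; PACE4 and PC7, 20 mM Bis-Tris pH 6.5, 1 mM CaCl2, 1.8 mg/mL BSA; PC2, same buffer at pH 5.7. Ki from IC50 (Cheng–Prusoff), or apparent Ki (Morrison) for tight binders. Triplicate, mean ± SD.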

The nature of data set [5]: Half life in CD-1 mouse plasma at 0.5 ug/uL by RP-HPLC analysis. In kind it is ADME, cell-free. Summed up: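 Peptides at 0.5 μg/μL were incubated at 37 °C in heparinized plasma pooled from mixed-sex CD1 mice. At each time point the reaction was stopped with 1 M guanidinium-HCl, then acetonitrile, and proteins were spun out. Supernatant peptide AUC (RP-HPLC) was compared with non-incubated samples. Half-life came from a one-phase decay fit. Run ≥3 times, duplicate per time point.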

The subject of data set [6] is Plasma. Nature of the data set: Drug degradation in CD-1 mouse plasma at 0.5 ug/uL after 30 mins by MALDI-TOF MS analysis. In kind it is ADME, cell-free. To be noted: 0.5 h. In a few lines: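 For fragment mapping, 100 μg peptide was incubated in murine plasma at 37 °C. At each time point, plasma samples were quenched with 3% TFA. Proteins were precipitated with 2 volumes acetonitrile and centrifuged at 17 000g. Supernatants were analyzed by MALDI-TOF MS for C-terminally truncated fragments.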

Data set [7] concerns DU-145. Put plainly: Cellular uptake in human DU145 cells after 1 hr by propidium iodide staining-based FACS analysis. In kind it is ADME, cell-based. To be noted: du-145, 1 h. Summed up:
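FITC-βAla-labelled peptides at 10 μM were given to DU145 cells for 1 h in serum-free RPMI. Cells were collected, then washed twice with 0.05% trypsin (5 min, 37 °C) to strip membrane-bound peptide. Propidium iodide (10 μg/mL, 2 min) excluded damaged cells. FACS read 10 000 events/sample as geometric mean fluorescence, against untreated-cell autofluorescence.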
A general note: Flow cytometry measures light scatter and fluorescence of single cells or particles in a stream.

In data set [8] the target is T1, Proprotein convertase subtilisin/kexin type 7 (Homo sapiens, UniProt Q16549).
T1 sequence (Q16549 whole entry): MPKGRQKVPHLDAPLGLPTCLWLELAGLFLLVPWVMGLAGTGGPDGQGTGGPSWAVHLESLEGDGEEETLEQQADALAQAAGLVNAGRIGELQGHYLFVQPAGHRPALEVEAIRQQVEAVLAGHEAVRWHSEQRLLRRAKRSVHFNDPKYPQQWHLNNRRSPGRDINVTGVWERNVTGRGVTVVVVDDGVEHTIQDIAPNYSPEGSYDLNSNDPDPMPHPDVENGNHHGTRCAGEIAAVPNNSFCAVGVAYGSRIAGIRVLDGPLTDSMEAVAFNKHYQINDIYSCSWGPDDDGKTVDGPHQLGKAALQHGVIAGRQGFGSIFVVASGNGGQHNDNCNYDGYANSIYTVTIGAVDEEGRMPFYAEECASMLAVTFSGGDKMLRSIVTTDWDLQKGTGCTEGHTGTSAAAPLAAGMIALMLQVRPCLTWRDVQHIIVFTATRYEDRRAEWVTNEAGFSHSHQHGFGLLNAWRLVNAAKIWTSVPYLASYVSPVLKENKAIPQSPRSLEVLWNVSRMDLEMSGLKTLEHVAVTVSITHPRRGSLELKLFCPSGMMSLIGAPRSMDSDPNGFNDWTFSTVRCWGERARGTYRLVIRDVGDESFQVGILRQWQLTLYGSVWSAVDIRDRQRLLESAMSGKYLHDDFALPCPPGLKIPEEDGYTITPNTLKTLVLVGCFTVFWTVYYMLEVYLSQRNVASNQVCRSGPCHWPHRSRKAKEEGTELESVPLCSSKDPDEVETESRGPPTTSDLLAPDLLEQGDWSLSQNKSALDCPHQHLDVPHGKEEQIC
Nature of the data set: Inhibition of human PC7 expressed in drosophila schneider 2 cells using pyroGlu-Arg-Thr-Lys-Arg-AMC as substrate after 1 hr. In a few lines: as §2

The test system of data set [9] is LNCaP. Put plainly: Cytotoxicity against human LNCAP cells after 72 hrs by MTT assay. The data set is classed as functional, cell-based. In a few lines:
as §1

Peptide text beside a SMILES is read from it. * marks the point of attachment. X1 = N=C(N)NC/C=C/CN*

Sequence of Furin (P09958 whole entry): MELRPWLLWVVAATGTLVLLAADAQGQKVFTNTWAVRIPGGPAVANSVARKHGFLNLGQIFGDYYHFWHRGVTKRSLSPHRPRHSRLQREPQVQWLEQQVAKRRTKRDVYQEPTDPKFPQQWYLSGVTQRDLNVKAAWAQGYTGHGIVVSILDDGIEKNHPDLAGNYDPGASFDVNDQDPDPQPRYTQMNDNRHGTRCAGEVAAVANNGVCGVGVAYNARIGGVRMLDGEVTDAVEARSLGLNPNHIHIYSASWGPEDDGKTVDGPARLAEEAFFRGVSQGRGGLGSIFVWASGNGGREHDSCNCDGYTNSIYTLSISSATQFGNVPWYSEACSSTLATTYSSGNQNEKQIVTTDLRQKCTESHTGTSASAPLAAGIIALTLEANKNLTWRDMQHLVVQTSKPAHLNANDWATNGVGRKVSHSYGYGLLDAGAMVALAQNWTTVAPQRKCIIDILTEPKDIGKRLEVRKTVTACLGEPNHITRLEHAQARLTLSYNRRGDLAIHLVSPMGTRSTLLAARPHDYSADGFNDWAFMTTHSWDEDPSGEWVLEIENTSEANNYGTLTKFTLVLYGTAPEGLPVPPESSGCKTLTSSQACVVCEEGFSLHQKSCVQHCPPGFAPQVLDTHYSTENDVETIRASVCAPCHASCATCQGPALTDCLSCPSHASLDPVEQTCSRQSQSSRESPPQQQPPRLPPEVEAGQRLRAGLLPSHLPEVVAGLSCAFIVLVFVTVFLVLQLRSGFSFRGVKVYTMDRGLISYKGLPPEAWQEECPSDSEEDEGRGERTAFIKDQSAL

By IC50 is commonly meant the concentration at which inhibition is half-maximal. Read a high IC50 as a need for much substance. As a reminder, the Ki is the dissociation constant of the complex between target and ligand, obtained from inhibition or displacement. What is called half-life is the time in which the quantity being followed falls by half. With `CC(=O)N[C@@H](CC(C)C)C(=O)N[C@@H](CC(C)C)C(=O)N[C@@H](CC(C)C)C(=O)N[C@@H](CC(C)C)C(=O)N[C@@H](CCCNC(=N)N)C(=O)N[C@H](C(=O)N[C@@H](CCCCN)C(=O)NC/C=C/CNC(=N)N)C(C)C` (Ac-LLLLRVK-X1), the 50% inhibitory concentration (IC50) was determined as 90 µM in data set [1], 200 µM in [3] and 70 µM in data set [9]. Moreover, the cytotoxicity at 4 h, 100 µM in data set [2] was less than 5%. Also, the inhibition constant (Ki) in data set [4] came out at 0.027 µM; in data set [8] it was 0.072 µM. In addition, the half-life at 0.5 ug/uL in [5] is 7.2 h. In data set [6], the Stability result is “Unstable”. The Drug uptake entry in data set [7] is reported as “Active”.

Source of the values: ChEMBL document CHEMBL3112425, “Design, synthesis, and structure-activity relationship studies of a potent PACE4 inhibitor” (J Med Chem, 2014).
